In ChEMBL document CHEMBL1177650, “Synthesis, structural elucidation and in vitro antiparasitic activity against Trypanosoma cruzi and Leishmania chagasi parasites of novel tetrahydro-1-benzazepine derivatives” (Bioorg Med Chem, 2010):

Tests used:
[1] = Cytotoxicity against african green monkey Vero cells after 72 hrs by MTT assay; assay type: cell-based; conditions: chlorocebus sabaeus
How it was run: (§1)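 Vero or transformed THP-1 cells incubated with compound (0.3–300 μM) 72 h at 37 °C, 5% CO2; untreated controls. MTT read-out, formazan OD at 580 nm; % cytotoxicity = 100 × (OD control − OD treated)/OD control. CC50/CC90 by sigmoidal regression; triplicates, repeated twice. DMSO stocks 100× concentrated, diluted in medium.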

Trypanosoma cruzi [2] = experiment: Antitrypanosomal activity against Trypanosoma cruzi 320I01 epimastigotes after 72 hrs by haemocytometry; assay type: functional, organism-based; conditions: 320I01, 72 h
How it was run: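 Late-phase T. cruzi epimastigotes cultured in LIT medium with hiFCS at 28 °C; threefold serial dilutions (0.3–100 μM) for 72 h at 28 °C, untreated controls. Parasites counted in a haemocytometer; IC50/IC90 by sigmoidal regression; each concentration in triplicate, two experiments.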

[3] = Selectivity index, CC50 for african green monkey Vero cells to IC50 for Trypanosoma cruzi 320I01 epimastigote; assay type: functional
How it was run: (§2)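 Selectivity index computed as CC50 in Vero cells divided by IC50 against the T. cruzi stage named in the line.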

Trypanosoma cruzi [4] = experiment: Antitrypanosomal activity against Trypanosoma cruzi 320I01 amastigotes infected in african green monkey Vero cells after 5 days by Giemsa staining; assay type: functional, organism-based; conditions: 320I01, Vero, 120 h
How it was run: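 Vero cells (RPMI, 5% hiSBF, 37 °C, 5% CO2) infected 24 h with tissue-derived T. cruzi trypomastigotes at parasite:cell 10:1. Compound dilutions (top 100 μM) applied 5 days at 37 °C, 5% CO2, medium changed once at day 3. Infected cells scored per 300 cells on methanol-fixed Giemsa preparations; IC50/IC90 by sigmoidal regression; triplicates, two experiments.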

[5] = Selectivity index, CC50 for african green monkey Vero cells to IC50 for Trypanosoma cruzi 320I01 amastigotes; assay type: functional; how it was run: as §2
Leishmania chagasi [6] = experiment: Antileishmanial activity against Leishmania chagasi MHOM/BR/74/PP75 promastigotes after 72 hrs by haemocytometry; assay type: functional, organism-based; conditions: MHOM/BR/74/PP75, 72 h
How it was run: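 Late-phase L. chagasi promastigotes, grown at 28 °C in RPMI 1640 with hemin, HEPES and 10% hiSBF, exposed to threefold serial dilutions (0.3–100 μM) for 72 h at 28 °C; untreated controls. Growth inhibition from haemocytometer counts; IC50/IC90 by sigmoidal regression; triplicates, repeated twice.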

[7] = Cytotoxicity against human THP1 cells after 72 hrs by MTT assay; assay type: cell-based; conditions: THP-1 cells; how it was run: as §1
[8] = Selectivity index, CC50 for human THP1 cells to IC50 for Leishmania chagasi MHOM/BR/74/PP75 promastigotes; assay type: functional, THP-1
How it was run: (§3)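 Selectivity index computed as CC50 in THP-1 cells divided by IC50 against the L. chagasi stage named in the line.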

Leishmania chagasi [9] = experiment: Antileishmanial activity against Leishmania chagasi MHOM/BR/74/PP75 amastigotes infected in human THP1 cells after 5 days by Giemsa staining; assay type: functional, organism-based; conditions: MHOM/BR/74/PP75, THP-1, 120 h
How it was run: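 THP-1 cells (RPMI, 5% hiSBF, 37 °C, 5% CO2) transformed, then infected 24 h with late-phase L. chagasi promastigotes at parasite:cell 10:1. Treated with compound dilutions (top 100 μM) 5 days at 37 °C, 5% CO2, medium changed once after 3 days. Infected cells counted per 300 cells on methanol-fixed Giemsa slides; IC50/IC90 by sigmoidal regression; triplicates, repeated twice.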

[10] = Selectivity index, CC50 for human THP1 cells to IC50 for Leishmania chagasi MHOM/BR/74/PP75 amastigotes; assay type: functional, THP-1; how it was run: as §3

IC50 (Trypanosoma cruzi [2]) [µM] | IC90 (Trypanosoma cruzi [2]) [µM] | IC50 (Trypanosoma cruzi [4]) [µM] | IC90 (Trypanosoma cruzi [4]) [µM] | IC50 (Leishmania chagasi [6]) [µM] | IC90 (Leishmania chagasi [6]) [µM] | IC50 (Leishmania chagasi [9]) [µM] | IC90 (Leishmania chagasi [9]) [µM] | SMILES | CC50 at 72 h [1] [µM] | CC90 at 72 h [1] [µM] | Selectivity Index [3] | Selectivity Index [5] | CC50 at 72 h [7] [µM] | CC90 at 72 h [7] [µM] | Selectivity Index [8] | Selectivity Index [10]
> 100 | > 100 | > 100 | > 100 | > 100 | > 100 | > 100 | > 100 | c1ccc([C@@H]2C[C@@H]3Cc4ccccc4N2O3)cc1 (relative stereo) | > 300 | > 300 | >3 | >3 | > 300 | > 300 | >3 | >3
26.9 | > 100 | > 100 | > 100 | 15.7 | 34.7 | > 100 | > 100 | FC(F)(F)Oc1ccc2c(c1)C[C@H]1C[C@@H](c3ccccc3)N2O1 (relative stereo) | > 300 | > 300 | >11 | >3 | > 300 | > 300 | >19 | >3
23.4 | > 100 | 56.4 | 43.6 | 25.5 | 54.9 | > 100 | > 100 | Brc1ccc2c(c1)C[C@H]1C[C@@H](c3ccccc3)N2O1 (relative stereo) | > 300 | > 300 | >12 | >5 | > 300 | > 300 | >11 | >3
